Published values collected from several papers.
Each line is one published result; the experiments were not run side by side.
ABL1 T315I phosphorylated: Tyrosine-protein kinase ABL1, phosphorylated (ABL1, Homo sapiens, UniProt P00519, T315I)
ABL1 phosphorylated: Tyrosine-protein kinase ABL1, phosphorylated (ABL1, Homo sapiens, UniProt P00519)
ABL1 Q252H: Tyrosine-protein kinase ABL1 (ABL1, Homo sapiens, UniProt P00519, Q252H)
ABL1 Q252H non-phosphorylated: Tyrosine-protein kinase ABL1, non-phosphorylated (ABL1, Homo sapiens, UniProt P00519, Q252H)
ABL1 F317I non-phosphorylated: Tyrosine-protein kinase ABL1, non-phosphorylated (ABL1, Homo sapiens, UniProt P00519, F317I)
ABL1 Y253F phosphorylated: Tyrosine-protein kinase ABL1, phosphorylated (ABL1, Homo sapiens, UniProt P00519, Y253F)
ABL1 E255K phosphorylated: Tyrosine-protein kinase ABL1, phosphorylated (ABL1, Homo sapiens, UniProt P00519, E255K)
ABL1 T315I non-phosphorylated: Tyrosine-protein kinase ABL1, non-phosphorylated (ABL1, Homo sapiens, UniProt P00519, T315I)
ABL1 H396P phosphorylated: Tyrosine-protein kinase ABL1, phosphorylated (ABL1, Homo sapiens, UniProt P00519, H396P)
ABL1 Y253F: Tyrosine-protein kinase ABL1 (ABL1, Homo sapiens, UniProt P00519, Y253F)

Structure (SMILES) | target | effect on | method | tested at | remaining binding
c1cncc(-c2cccc(Nc3nccc(NC4CCCCC4)n3)c2)c1 | ABL1 T315I phosphorylated | binding | competition with immobilised ligand | 10 µM | 73%
COC(=O)Nc1nc2ccc(C(=O)c3ccccc3)cc2[nH]1 | ABL1 phosphorylated | cell-free assay | competition with immobilised ligand | 10 µM | 0.9%
CN(C)c1nccc(-c2cnc3ncccn23)n1 | ABL1 Q252H | binding |  | 1 µM | 72%
Cc1cnc(Nc2ccc(C(=O)N3CCC(N4CCCC4)CC3)cc2)nc1-c1cc2ccccc2s1 | ABL1 Q252H non-phosphorylated | binding | competition with immobilised ligand | 1 µM | 1.1%
CC1CCCN1c1nccc(-c2cnn3ncccc23)n1 (centres unmarked) | Tyrosine-protein kinase ABL1 (ABL1, Homo sapiens, UniProt P00519, H396P) | binding |  | 1 µM | 80%
COc1cnc(Nc2cccc(S(N)(=O)=O)c2)nc1N1CCN(c2ccccc2)CC1 | ABL1 Q252H non-phosphorylated | binding | competition with immobilised ligand | 1 µM | 78%
Cc1cc(NC(=O)c2cccc(S(F)(F)(F)(F)F)c2)cc(-n2ccn3nc(-c4cccnc4)cc23)c1 | ABL1 F317I non-phosphorylated | binding | competition with immobilised ligand | 1 µM | 100%
COc1ncc2cc3ccccc3nc2c1C#N | ABL1 Y253F phosphorylated | cell-free assay | competition with immobilised ligand | 5 µM | 92%
COc1ccnn2ncc(-c3ccnc(N(C)C)n3)c12 | ABL1 Q252H | binding |  | 1 µM | 82%
Nc1ncc2c(n1)-c1c([nH]c3ccc(C#CC4CC4)cc13)CCCC2 | ABL1 phosphorylated | binding | competition with immobilised ligand | 1 µM | 100%
CCCCN(CCCC)C(=O)CN1C[C@H](c2cc(OC)c3c(c2)OCO3)[C@@H](C(=O)O)[C@@H]1CC(C)(C)CCC | ABL1 F317I non-phosphorylated | binding | competition with immobilised ligand | 1 µM | 98.5%
CC(C)(C)c1ccc(-c2nc(CBr)nn2-c2cccc(O)c2)cc1 | ABL1 E255K phosphorylated | cell-free assay | competition with immobilised ligand | 10 µM | 74%
O=C(c1ccc(Nc2ncc(Cl)c(-c3cc4ccccc4s3)n2)cc1)N1CCC(N2CCCC2)CC1 | Tyrosine-protein kinase ABL1, non-phosphorylated (ABL1, Homo sapiens, UniProt P00519, H396P) | binding | competition with immobilised ligand | 1 µM | 1.8%
CS(=O)(=O)NCC[C@H](NC(=O)c1cncc2c1cnn2-c1ccc(F)cc1)c1ccnc(S(C)(=O)=O)c1 | ABL1 Y253F phosphorylated | cell-free assay | competition with immobilised ligand | 1 µM | 95%
CNC(=O)[C@@H]1CC[C@@H](n2c(-c3ccc4cnccc4c3)nc3ccc(C(=O)NCc4cccc(C(N)=O)c4)cc32)C1 | ABL1 Y253F phosphorylated | binding | competition with immobilised ligand | 1 µM | 100%
Cc1noc([C@H]2C[C@@H](c3ccc(C(F)(F)F)cc3)CN(C(=O)N3CCS(=O)(=O)C3)C2)n1 | ABL1 T315I non-phosphorylated | cell-free assay | competition with immobilised ligand | 1 µM | 100%
N#Cc1ccccc1CSc1nnc2c(n1)[nH]c1ccccc12 | ABL1 T315I phosphorylated | binding | competition with immobilised ligand | 10 µM | 92%
COc1cnc(Nc2cccc(S(N)(=O)=O)c2)nc1N1CCN(c2ccccc2)C(=O)C1 | Tyrosine-protein kinase ABL1, phosphorylated (ABL1, Homo sapiens, UniProt P00519, F317L) | binding | competition with immobilised ligand | 1 µM | 97%
O=C(NCCCN1CCOCC1)c1ccc(Nc2nccc(-c3cc4ccccc4s3)n2)cc1 | Tyrosine-protein kinase ABL1, phosphorylated (ABL1, Homo sapiens, UniProt P00519, M351T) | binding | competition with immobilised ligand | 1 µM | 49%

Structure (SMILES) | target | effect on | method | tested at | remaining binding
O=C(NCC1CCOCC1)c1n[nH]cc1NC(=O)c1c(F)cccc1F | ABL1 H396P phosphorylated | binding | competition with immobilised ligand | 1 µM | 93%
N[C@@H]1CCN(c2nccc(-c3cnn4ncccc34)n2)C1 | ABL1 Y253F | binding |  | 1 µM | 62%
C[C@@H](c1ccc(-n2cnc3c(N)ncnc32)cc1)N1CCc2nn(C)c(Cc3ccccc3)c2C1=O | ABL1 Y253F phosphorylated | binding | competition with immobilised ligand | 0.1 µM | 47%
CCN1CCN(Cc2ccc(C(=O)Nc3ccc(C)c(Oc4ccc5c(c4)CC(=O)N5)c3)cc2C(F)(F)F)CC1 | ABL1 T315I phosphorylated | binding | competition with immobilised ligand | 1 µM | 88%
c1cnn2ncc(-c3ccnc(N4CCC45COC5)n3)c2c1 | Tyrosine-protein kinase ABL1 (ABL1, Homo sapiens, UniProt P00519, M351T) | binding |  | 1 µM | 48%
COc1cc(-c2cn(C3CCc4c(F)cccc4N(CC(F)(F)F)C3=O)nn2)ccc1-n1cnc(C)c1 (centres unmarked) | Tyrosine-protein kinase ABL1, phosphorylated (ABL1, Homo sapiens, UniProt P00519, Q252H) | cell-free assay | competition with immobilised ligand | 1 µM | 100%
O=C(NCCCN1CCOCC1)c1ccc(Nc2ncc(Cl)c(-c3ccc(Cl)s3)n2)cc1 | ABL1 E255K phosphorylated | binding | competition with immobilised ligand | 1 µM | 37%
Cc1cnn2ncc(-c3ccnc(N(C)C)n3)c2c1 | ABL1 phosphorylated | binding |  | 1 µM | 81%
CO[C@@H](C)c1c(Nc2ccc([C@H](N(C)C(=O)C3CCS(=O)(=O)CC3)C(F)(F)F)cc2)cnc2cc(Cl)nn12 | ABL1 F317I non-phosphorylated | binding | competition with immobilised ligand | 1 µM | 100%
C[C@H]1CCN(c2nccc(-c3cnn4ncccc34)n2)C1 | ABL1 phosphorylated | binding |  | 1 µM | 59%
CN(C(=O)c1ccccc1)c1cc(N(C)c2ccc3c(c2)CCc2ccc(C(=O)NCCN4CCOCC4)cc2C3=O)ccc1F | ABL1 F317I non-phosphorylated | binding | competition with immobilised ligand | 1 µM | 79%
C=CC(=O)N1CCC(C(=O)NCC(=O)N2CCN(c3nc(-c4cnc(N)nc4C(F)F)nc(N4CCOCC4)n3)CC2)CC1 | ABL1 H396P phosphorylated | binding | competition with immobilised ligand | 1 µM | 83%
FC(F)(F)Oc1cccc(-c2cnc3ccc(-c4ccncc4)nn23)c1 | Tyrosine-protein kinase ABL1, non-phosphorylated (ABL1, Homo sapiens, UniProt P00519) | cell-free assay | competition with immobilised ligand | 5 µM | 68%
CN1CCN(c2ccc(Nc3nccc(-c4cccc([N+](=O)[O-])c4)n3)cc2C(F)(F)F)CC1 | ABL1 Y253F | binding |  | 10 µM | 4%
O=C(c1ccc(Nc2nccc(-c3cc4ccccc4s3)n2)cc1)N1CCC(N2CCCC2)CC1 | ABL1 phosphorylated | binding | competition with immobilised ligand | 1 µM | 21%
CN(C)c1nccc(-c2cnn3ncccc23)n1 | Tyrosine-protein kinase ABL1 (ABL1, Homo sapiens, UniProt P00519, E255K) | binding |  | 1 µM | 60%
O=C(Nc1c[nH]nc1C(=O)NC1CCNCC1)c1cc(F)cc(F)c1 | ABL1 T315I non-phosphorylated | binding | competition with immobilised ligand | 1 µM | 100%
O=C(c1ccc(Nc2ncc(Cl)c(-c3ccc(Cl)s3)n2)cc1)N1CCC(N2CCCC2)CC1 | Tyrosine-protein kinase ABL1, non-phosphorylated (ABL1, Homo sapiens, UniProt P00519, F317L) | binding | competition with immobilised ligand | 1 µM | 65%
CC1=C(C#N)C(c2ccc3c(c2)c(NC(=O)c2ccccc2C)nn3C)C(C#N)=C(C)N1 | ABL1 F317I non-phosphorylated | binding | competition with immobilised ligand | 1 µM | 100%
